From article PMC10184136 (RSC Advances, 2023)
Entries after “also recorded” stand apart in the source; their conditions may differ.

What was measured:
[1] = target: calf intestinal alkaline phosphatase (CIALP) (Bos taurus, UniProt P19111); assay: Alkaline phosphatase inhibition assay; assay type: biochemical
[2] = system: red blood cell membrane (bovine erythrocytes); assay: Hemolytic activity; assay type: cell-based; conditions: bovine erythrocyte (RBC) suspension, pH 7.4
Outline: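 Bovine blood was collected in EDTA, diluted with 0.9% NaCl and centrifuged at 1000×g for 10 min. Erythrocytes were suspended in phosphate saline buffer, pH 7.4. 20 μl of a 10 mg ml−1 compound solution was added to 180 μl RBC suspension and incubated 30 min at room temperature. PBS was the negative control and Triton X-100 the positive control. % hemolysis was calculated by formula; mean ± SEM.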

alkaline phosphatase = alkaline phosphatase (Bos taurus, UniProt P19111); assay: Kinetic analysis; assay type: biochemical, calf; conditions: for K m / V max: substrate p-NPP
alkaline phosphatase, sequence (P19111 20-506 limits assumed): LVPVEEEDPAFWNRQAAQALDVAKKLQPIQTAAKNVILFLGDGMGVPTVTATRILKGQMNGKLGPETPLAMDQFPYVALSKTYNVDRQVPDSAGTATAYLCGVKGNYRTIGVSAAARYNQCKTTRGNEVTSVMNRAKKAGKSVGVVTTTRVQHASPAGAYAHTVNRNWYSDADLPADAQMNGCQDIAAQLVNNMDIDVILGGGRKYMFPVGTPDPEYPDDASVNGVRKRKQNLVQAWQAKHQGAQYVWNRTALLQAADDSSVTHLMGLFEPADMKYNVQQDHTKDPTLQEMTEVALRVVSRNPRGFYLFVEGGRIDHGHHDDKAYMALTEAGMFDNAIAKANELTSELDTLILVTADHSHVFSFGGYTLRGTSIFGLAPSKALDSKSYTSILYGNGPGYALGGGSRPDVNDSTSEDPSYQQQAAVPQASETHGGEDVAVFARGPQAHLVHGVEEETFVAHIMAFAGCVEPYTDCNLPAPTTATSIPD
Outline: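 Run under the same pre-incubation and conditions as the CIALP p-NPP assay. p-NPP was used at 10, 5, 2.5, 1.25, 0.625 and 0.3125 mM with inhibitor at 0, 0.106, 0.211 and 0.422 μM. Initial velocities came from the linear absorbance phase, read at 1-min intervals up to 10 min. Inhibition type was taken from Lineweaver–Burk plots (1/V vs 1/[S]). Ki came from a secondary plot of slope vs inhibitor concentration, with linear least-squares fits.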

calf intestinal alkaline phosphatase (CIALP), sequence (P19111 20-506 limits assumed): as above

Row | SMILES | IC50 [1] [µM] | hemolysis at 30 min, 1 mg/mL [2] [%] | also measured
1 | Cc1cnc(NC(=O)CCSc2nnc(-c3ccc(O)cc3)o2)s1 [8f, 3-{[5-(4-Hydroxyphenyl)-1,3,4-oxadiazol-2-yl]sulfanyl}-N-(5-methyl-1,3-thiazol-2-yl)propanamide] | 2.16 ± 0.118 | 7.47 ± 0.05 | 
2 | Cc1cnc(NC(=O)CCSc2nnc(-c3ccc(N)cc3)o2)s1 [8g, 3-{[5-(4-Aminophenyl)-1,3,4-oxadiazol-2-yl]sulfanyl}-N-(5-methyl-1,3-thiazol-2-yl)propanamide] | 0.211 ± 0.019 | 8.82 ± 0.02 | Ki (alkaline phosphatase): 0.42 µM; K m (alkaline phosphatase; 8g 0.106 μM): 360 µM; V max (alkaline phosphatase; 8g 0.106 μM): 0.003004 ΔA min^−1; K m (alkaline phosphatase; 8g 0.211 μM): 360 µM; V max (alkaline phosphatase; 8g 0.211 μM): 0.002406 ΔA min^−1; K m (alkaline phosphatase; 8g 0.422 μM): 360 µM; V max (alkaline phosphatase; 8g 0.422 μM): 0.001826 ΔA min^−1; Inhibition type (alkaline phosphatase; Lineweaver–Burk plots): non-competitively; also recorded: Non-competitive
3 | Cc1cnc(NC(=O)CCSc2nnc(-c3cccc([N+](=O)[O-])c3)o2)s1 [8h, N-(5-Methyl-1,3-thiazol-2-yl)-3-{[5-(3-nitrophenyl)-1,3,4-oxadiazol-2-yl]sulfanyl}propanamide] | 3.75 ± 0.981 | 8.63 ± 0.02 | 
4 | CC(C)(C)CC(C)(C)c1ccc(OCCO)cc1 [Triton X, reference compound] |  | 89 ± 0.01 | 
5 | O=C(CCSc1nnc(-c2ccccc2)o1)Nc1nccs1 [8a, 3-[(5-Phenyl-1,3,4-oxadiazol-2-yl)sulfanyl]-N-(1,3-thiazol-2-yl)propanamide] | 3.98 ± 0.356 | 7.79 ± 0.02 | 
6 | Cc1ccc(-c2nnc(SCCC(=O)Nc3nccs3)o2)cc1 [8d, 3-{[5-(4-Methylphenyl)-1,3,4-oxadiazol-2-yl]sulfanyl}-N-(1,3-thiazol-2-yl)propanamide] | 1.88 ± 0.071 | 8.32 ± 0.03 | 
7 | Cc1cnc(NC(=O)CCSc2nnc(-c3ccccc3)o2)s1 [8e, N-(5-Methyl-1,3-thiazol-2-yl)-3-[(5-phenyl-1,3,4-oxadiazol-2-yl)sulfanyl]propanamide] | 6.32 ± 0.551 | 6.84 ± 0.03 | 
8 | O=C(CCSc1nnc(-c2ccc(O)cc2)o1)Nc1nccs1 [8b, 3-{[5-(4-Hydroxyphenyl)-1,3,4-oxadiazol-2-yl]sulfanyl}-N-(1,3-thiazol-2-yl)propanamide] | 5.99 ± 0.417 | 5.68 ± 0.04 | 
9 | Nc1ccc(-c2nnc(SCCC(=O)Nc3nccs3)o2)cc1 [8c, 3-{[5-(4-Aminophenyl)-1,3,4-oxadiazol-2-yl]sulfanyl}-N-(1,3-thiazol-2-yl)propanamide] | 8.73 ± 0.664 | 7.58 ± 0.01 | 
